Article PMC11582619 (Communications Biology, 2024)
pKd: −log10 of the molar value. Entries after “also recorded” stand apart in the source; their conditions may differ.

Legend:
HepG2 cells [1] = experiment: ROS levels by flow cytometry in ethanol-treated HepG2 cells; type: cell-based, human; settings: ethanol + compound
HepG2 cells [2] = experiment: Oil Red O staining of ethanol-induced lipid storage in HepG2 cells; type: cell-based, human; settings: compound 7.5 μmol/L
[3] = Plasma concentration of SSa, SSB1 and SGA after oral SSa; type: in vivo, mice; settings: for course of plasma level after administration (in words): after oral SSa 50 mg/kg
In short: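 Mice fasted 24 h, then given SSa 50 mg/kg by oral gavage. About 100 µL retro-orbital blood taken at 0, 0.5, 1, 2, 4, 6, 8, 10, 12 and 24 h; 9 mice per time point, three mice pooled per sample, n = 3. Plasma SSa, SSB1 and SGA measured by UHPLC-MS/MS against plasma-matrix calibration and QC standards. AUC by moment analysis with log-trapezoidal method.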

[4] = test system: liver, kidney, spleen, lung and heart; experiment: Short-term toxicity of SSa, 14 days by gavage, HE staining of organs; type: in vivo; settings: male C57BL/6J mice, SSa 15 mg/kg/daily
[5] = test system: PGC-1α, PPAR-α, CPT-1α, ACC-1, SREBP-1C, FAS, SCD-1 (liver mRNA); type: in vivo, C57BL/6J mice; settings: ethanol-fed mice, oral SSa
[6] = test system: SIRT1, SREBP-1C, PPAR-α and their target genes (liver mRNA); experiment: qRT-PCR of lipid metabolism genes and SIRT1 in liver of ALD mice; type: in vivo, C57BL/6J mice; settings: ethanol-fed mice, oral SSa
In short: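 NIAAA chronic-plus-binge model in C57BL/6J mice: 14-day 5% ethanol Lieber–DeCarli diet, oral SSa (5–15 mg/kg) daily for 7 days, ethanol binge on day 15, liver harvested 9 h later. Liver mRNA measured by SYBR Green qRT-PCR (25 nmol/L primers), β-actin reference, delta-delta Ct method. Protein by western blot: 20 µg per lane, 10% SDS-PAGE, ECL detection.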

[7] = test system: chronic-plus-binge ethanol-fed mice; experiment: Chronic-plus-binge ethanol-fed; type: in vivo, C57BL/6J mice
[8] = test system: chronic-plus-binge ethanol-fed mice with hepatic SIRT1 knockdown; experiment: NIAAA model in mice with hepatic SIRT1 knockdown; type: in vivo, C57BL/6J mice
In short: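 Hepatic SIRT1 knockdown in C57BL/6J mice by tail-vein AAV8-TBG-miR30 shRNA against mouse SIRT1, with ZsGreen tag (1 × 10^12 vg/mouse); AAV8-TBG-ZsGreen as control. Four weeks later: NIAAA chronic-plus-binge ethanol model with oral test compound once daily for 7 days. Knockdown checked by liver ZsGreen fluorescence and SIRT1 western blot. Body weight tracked, n = 6.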

[9] = target: T1, Recombinant human SIRT1 protein (Homo sapiens, UniProt Q96EB6); experiment: Microscale thermophoresis; type: binding; settings: Kd between SIRT1 and compound (MST), recombinant human SIRT1, RED-NHS labelled
T1 sequence (Q96EB6 1-747): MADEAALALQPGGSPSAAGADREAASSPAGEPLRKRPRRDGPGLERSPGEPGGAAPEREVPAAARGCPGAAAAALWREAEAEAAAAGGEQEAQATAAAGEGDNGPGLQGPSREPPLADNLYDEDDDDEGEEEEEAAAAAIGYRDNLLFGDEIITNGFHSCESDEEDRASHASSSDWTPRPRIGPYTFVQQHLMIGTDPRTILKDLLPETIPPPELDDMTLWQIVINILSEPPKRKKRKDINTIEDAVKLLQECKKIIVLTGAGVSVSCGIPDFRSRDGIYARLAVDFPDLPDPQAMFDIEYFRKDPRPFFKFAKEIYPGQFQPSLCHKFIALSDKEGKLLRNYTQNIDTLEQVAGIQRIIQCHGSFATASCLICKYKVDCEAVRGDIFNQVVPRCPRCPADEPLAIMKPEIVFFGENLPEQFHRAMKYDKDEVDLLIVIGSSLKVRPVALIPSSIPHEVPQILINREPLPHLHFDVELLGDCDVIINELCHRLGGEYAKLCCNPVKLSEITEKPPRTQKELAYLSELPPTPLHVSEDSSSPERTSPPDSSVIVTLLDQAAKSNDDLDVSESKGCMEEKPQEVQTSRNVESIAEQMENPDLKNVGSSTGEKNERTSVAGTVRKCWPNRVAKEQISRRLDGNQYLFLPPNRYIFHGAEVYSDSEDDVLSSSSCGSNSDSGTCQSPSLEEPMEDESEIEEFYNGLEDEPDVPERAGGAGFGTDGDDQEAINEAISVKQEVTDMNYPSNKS
In short: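 Recombinant human SIRT1 labelled with RED-NHS dye (30 min, room temperature, dark) and gel-filtered; pre-test checked labelling, adsorption and aggregation. Incubated 5 min at 24 °C before MST.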

SIRT1 [10] = experiment: Hepatic SIRT1 protein over time after gavage with SSa solution; type: in vivo, mice; settings: 0-12 h after gavage with SSa solution
[11] = cited from earlier work
[12] = test system: SIRT1, PGC-1α, PPAR-α, Deptor, mTOR, p-mTOR (liver); experiment: Western blot of liver proteins, with or without hepatic SIRT1 knockdown; type: in vivo, C57BL/6J mice; settings: ethanol-fed mice, oral SSa
SIRT1 [13] = experiment: Immunostaining targeting SIRT1 in mouse liver; type: in vivo, C57BL/6J mice; settings: ethanol-fed mice, oral SSa
In short: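 Male C57BL/6J mice (8 weeks) on the NIAAA chronic-plus-binge model: 5 days of Lieber–DeCarli control liquid diet, then 5% (v/v) ethanol liquid diet for 14 days. Oral SSa 5, 10 or 15 mg/kg once daily for 7 days. Day-15 oral ethanol binge; harvest under isoflurane 9 h later. Livers fixed in 4% paraformaldehyde, 5 µm sections, SIRT1 immunofluorescence imaged confocally; n = 3.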

[14] = mice, after intragastric SSa 50 mg/kg

Compound: C[C@H]1O[C@@H](O[C@H]2CC[C@@]3(C)[C@@H](CC[C@]4(C)[C@@H]3C=CC3=C5CC(C)(C)CC[C@]5(CO)[C@@H](O)C[C@]34C)[C@]2(C)CO)[C@H](O)[C@@H](O[C@@H]2O[C@H](CO)[C@@H](O)[C@H](O)[C@H]2O)[C@H]1O [SSB1, Saikosaponin B1]
- ethanol-induced ROS production (HepG2 cells [1]): had no effect on ROS
- ethanol-induced lipid droplet accumulation (Oil red O) (HepG2 cells [2]): had no significant effect
- maximal (peak) plasma concentration [3, 14]: 105.12 ng/mL
- time of first detection in plasma [3, 14]: 0.5 h
- time of peak plasma concentration [3, 14]: 1 h
- course of plasma level after administration (in words) ([3]; mice): undetectable after 6 h of administration; also recorded: quickly metabolized after administration

Compound: C[C@H]1O[C@@H](O[C@H]2CC[C@@]3(C)[C@@H](CC[C@]4(C)[C@@H]3C=C[C@]35OC[C@@]6(CCC(C)(C)C[C@H]63)[C@@H](O)C[C@]54C)[C@]2(C)CO)[C@H](O)[C@@H](O[C@@H]2O[C@H](CO)[C@@H](O)[C@H](O)[C@H]2O)[C@H]1O [SSa, Saikosaponin A]
- ethanol-induced ROS production (HepG2 cells [1]): significantly limited ethanol-induced ROS production
- short-term toxicity: pathological changes of liver, kidney, spleen, lung and heart (HE) [4]: no significant pathological changes
- liver PGC-1α, PPAR-α, CPT-1α mRNA with SIRT1 knockdown [5]: inhibits the upregulation of PGC-1α, PPAR-α, CPT-1α induced by SSa
- liver mRNA of SREBP-1C, ACC1, FAS and SCD-1 ([5]; reversed by SIRT1 knockdown): decreased the mRNA expression of SREBP-1C, ACC1, FAS and SCD-1
- liver mRNA of SREBP-1C and its target genes [6]: decreased the elevation of SREBP-1C, ACC-1, FAS and SCD-1 induced by alcohol
- alcohol-induced decrease of SIRT1 expression in the liver ([6]; mRNA and protein (Fig. 2I, J)): can reverse this phenomenon
- body weight and liver index ([7]; SSa 5, 10, 15 mg/kg oral): improved body weight and liver index in a dose-dependent manner
- NAD+/NADH ratio in liver homogenate ([7]; oral SSa): increased the NAD^+/NADH ratio
- TC and TG in liver homogenate ([7]; oral SSa): significantly reduced alcohol-induced TC and TG accumulation in the liver
- liver function and plasma TC, TG, γ-GT, De Ritis ratio ([7]; oral SSa): significantly ameliorated liver function and reduced the plasma TC, TG, γ-GT content and De Ritis ratio
- liver lipid deposition (Oil red O staining) ([7]; oral SSa): reduced alcohol-induced liver lipid deposition in a dose-dependent manner
- liver pathology (HE staining) ([7]; oral SSa): improves liver pathological injury
- body weight with hepatic SIRT1 knockdown ([8]; SSa administration for 7 days): had no effect on body weight
- NAD+/NADH with hepatic SIRT1 deficiency ([8]; ethanol-fed mice, oral SSa): the increase of NAD^+/NADH induced by SSa was also inhibited
- hepatic pathology and lipid deposition with hepatic SIRT1 deficiency ([8]; ethanol-fed mice, oral SSa): prevents the SSa’s improvement in alcohol-induced hepatic pathology and lipid deposition
- liver function recovery with hepatic SIRT1 knockdown ([8]; ethanol-fed mice, oral SSa): mitigated SSa’s improvement in alcohol-induced liver function recovery
- ethanol-induced lipid droplet accumulation (Oil red O) (HepG2 cells [2]): significantly reduced the lipid droplet accumulation induced by ethanol
- pKd [9]: ~4.60
- hepatic SIRT1 protein abundance over time (SIRT1 [10]): enhanced hepatic SIRT1 protein abundance at 4–12 h
- intestinal absorption after oral administration [11]: poor absorbance in the intestine when administered orally
- toxicity under intravenous injection [11]: marked hemolysis under intravenous injection
- liver PGC-1α, PPAR-α and Deptor protein with SIRT1 deficiency [12]: decreases the expression of PGC-1α, PPAR-α and Deptor induced by SSa treatment
- SIRT1 entry into the nucleus (liver immunofluorescence) (SIRT1 [13]): promoted SIRT1 entry into the nucleus
- maximal (peak) plasma concentration [3, 14]: 63.31 ng/mL
- course of plasma level after administration (in words) ([3]; mice): almost completely metabolized after 2 h of administration
- course of plasma level after administration (in words) ([3]; mice, listed as SSA): quickly metabolized after administration
- Tmax ([3]; mouse, plasma, po, 50 mg/kg): 30 min
